Measurements: ChEMBL document CHEMBL1144169, “Synthesis and cytotoxic activity of heterocyclic ring-substituted betulinic acid derivatives” (Bioorg Med Chem Lett, 2008)
In brackets after ≈: the same amount, converted by molar mass.

Experiments:
[1] = system: PA-1; experiment: Cytotoxicity against human PA-1 cells after 72 hrs by MTT assay; assay type: functional, cell-based; details: PA-1, 72 h
In short: (§1)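 Cells harvested from 70–80% confluent cultures by trypsin/EDTA and seeded at 5000 cells/well in DMEM for 24 h. Compounds were dissolved in DMSO and diluted in medium to 0.5–20, with final DMSO below 1%. After 72 h at CO2, MTT was added for 3 h at 37 °C. Medium was replaced with DMSO and OD read at 540 nm. IC50 ± SD, three independent experiments.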

[2] = system: DU-145; experiment: Cytotoxicity against human DU145 cells after 72 hrs by MTT assay; assay type: functional, cell-based; details: DU-145, 72 h; in short: as §1
[3] = system: SW-620; experiment: Cytotoxicity against human SW620 cells after 72 hrs by MTT assay; assay type: functional, cell-based; details: SW-620, 72 h; in short: as §1
[4] = system: HBL-100; experiment: Cytotoxicity against human HBL100 cells after 72 hrs by MTT assay; assay type: functional, cell-based; details: HBL-100, 72 h; in short: as §1
[5] = system: MIA PaCa-2; experiment: Cytotoxicity against human MIA PaCa2 cells after 72 hrs by MTT assay; assay type: functional, cell-based; details: MIA PaCa-2, 72 h; in short: as §1
[6] = system: A549; experiment: Cytotoxicity against human A549 cells after 72 hrs by MTT assay; assay type: functional, cell-based; details: A549, 72 h; in short: as §1
[7] = system: K562; experiment: Cytotoxicity against human K-562 cells after 72 hrs by MTT assay; assay type: functional, cell-based; details: K562, 72 h
[8] = system: NIH3T3; experiment: Cytotoxicity against mouse NIH3T3 cells after 72 hrs by MTT assay; assay type: cell-based; details: NIH3T3, 72 h; in short: as §1

In the case of `C=C(C)[C@@H]1CC[C@]2(C(=O)O)CC[C@]3(C)[C@H](CC[C@@H]4[C@@]5(C)Cc6c([nH]c7ccccc67)C(C)(C)[C@@H]5CC[C@]43C)[C@@H]12`, the IC50 [1] was 6.01 µg/mL (≈ 11.4 µM), the IC50 [2] was 8.86 µg/mL (≈ 16.8 µM) and the IC50 [3] was 5.15 µg/mL (≈ 9.76 µM). For the same molecule, the IC50 [4] was 10.3 µg/mL (≈ 19.5 µM), the IC50 [5] was 6.7 µg/mL (≈ 12.7 µM) and the IC50 [6] was 7.6 µg/mL (≈ 14.4 µM). It also gave an IC50 [7] of 10 µg/mL (≈ 19 µM) and an IC50 [8] of 6.9 µg/mL (≈ 13.1 µM).
`CC(C)[C@@H]1CC[C@]2(C(=O)O)CC[C@]3(C)[C@H](CC[C@@H]4[C@@]5(C)Cc6c([nH]c7ccc(F)cc67)C(C)(C)[C@@H]5CC[C@]43C)[C@@H]12` was tested, and the IC50 [1] was > 20 µg/mL, the IC50 [2] was > 20 µg/mL and the IC50 [3] was 7.28 µg/mL (≈ 13.3 µM). For the same molecule, the IC50 [4] was > 20 µg/mL, the IC50 [5] was 8.4 µg/mL (≈ 15.3 µM) and the IC50 [6] was 8.89 µg/mL (≈ 16.2 µM). The IC50 [7] was 14 µg/mL (≈ 25.6 µM) and the IC50 [8] was 14.6 µg/mL (≈ 26.6 µM).
For `CC(C)[C@@H]1CC[C@]2(C(=O)O)CC[C@]3(C)[C@H](CC[C@@H]4[C@@]5(C)Cc6c(oc7ccccc67)C(C)(C)[C@@H]5CC[C@]43C)[C@@H]12`, the IC50 [1] was > 20 µg/mL, the IC50 [2] was > 20 µg/mL and the IC50 [3] was > 20 µg/mL. For the same molecule, the IC50 [4] was > 20 µg/mL, the IC50 [5] was 8.8 µg/mL (≈ 16.6 µM) and the IC50 [6] was 7.1 µg/mL (≈ 13.4 µM). For the same molecule, the IC50 [7] was 15.3 µg/mL (≈ 28.8 µM) and the IC50 [8] was 20 µg/mL (≈ 37.7 µM).
For `C=C(C)[C@@H]1CC[C@]2(C(=O)O)CC[C@]3(C)[C@H](CC[C@@H]4[C@@]5(C)CC[C@H](O)C(C)(C)[C@@H]5CC[C@]43C)[C@@H]12` [BETULINIC ACID], the IC50 [1] was 11.5 µg/mL (≈ 25.2 µM), the IC50 [2] was > 20 µg/mL and the IC50 [3] was 13.3 µg/mL (≈ 29 µM). It also gave an IC50 [4] of 5.02 µg/mL (≈ 11 µM), an IC50 [5] of 10.3 µg/mL (≈ 22.6 µM) and an IC50 [6] of 3 µg/mL (≈ 6.57 µM). It also gave an IC50 [7] of 3.25 µg/mL (≈ 7.12 µM) and an IC50 [8] of 4.37 µg/mL (≈ 9.57 µM).
`CC(C)[C@@H]1CC[C@]2(C(=O)O)CC[C@]3(C)[C@H](CC[C@@H]4[C@@]5(C)Cc6c([nH]c7ccc(Cl)cc67)C(C)(C)[C@@H]5CC[C@]43C)[C@@H]12` gave an IC50 [1] of 6.6 µg/mL (≈ 11.7 µM), an IC50 [2] of 6.5 µg/mL (≈ 11.5 µM) and an IC50 [3] of 5.9 µg/mL (≈ 10.5 µM). For the same molecule, the IC50 [4] was > 20 µg/mL, the IC50 [5] was 15.2 µg/mL (≈ 26.9 µM) and the IC50 [6] was 8.8 µg/mL (≈ 15.6 µM). The IC50 [7] was > 20 µg/mL and the IC50 [8] was 19 µg/mL (≈ 33.7 µM).
`C=C(C)[C@@H]1CC[C@]2(C(=O)NCC(=O)O)CC[C@]3(C)[C@H](CC[C@@H]4[C@@]5(C)Cc6c([nH]c7ccccc67)C(C)(C)[C@@H]5CC[C@]43C)[C@@H]12` was tested, and the IC50 [1] was 3 µg/mL (≈ 5.13 µM), the IC50 [2] was 7 µg/mL (≈ 12 µM) and the IC50 [3] was 8.7 µg/mL (≈ 14.9 µM). The IC50 [4] was > 20 µg/mL, the IC50 [5] was 0.67 µg/mL (≈ 1.15 µM) and the IC50 [6] was 3.53 µg/mL (≈ 6.04 µM). The IC50 [7] was 11.9 µg/mL (≈ 20.4 µM) and the IC50 [8] was 0.68 µg/mL (≈ 1.16 µM).
In the case of `C=C(C)[C@@H]1CC[C@]2(C(=O)O)CC[C@]3(C)[C@H](CC[C@@H]4[C@@]5(C)Cc6c([nH]c7ccc(F)cc67)C(C)(C)[C@@H]5CC[C@]43C)[C@@H]12`, the IC50 [1] was > 20 µg/mL, the IC50 [2] was > 20 µg/mL and the IC50 [3] was 9.16 µg/mL (≈ 16.8 µM). For the same molecule, the IC50 [4] was > 20 µg/mL, the IC50 [5] was 17.4 µg/mL (≈ 31.9 µM) and the IC50 [6] was 17.8 µg/mL (≈ 32.6 µM). The IC50 [7] was 10.9 µg/mL (≈ 20.1 µM) and the IC50 [8] was > 20 µg/mL.
For `C=C(C)[C@@H]1CC[C@]2(C(=O)O)CC[C@]3(C)[C@H](CC[C@@H]4[C@@]5(C)Cc6c([nH]c7c(F)cccc67)C(C)(C)[C@@H]5CC[C@]43C)[C@@H]12`, the IC50 [2] was > 20 µg/mL, the IC50 [3] was > 20 µg/mL and the IC50 [4] was 3.5 µg/mL (≈ 6.41 µM). It also gave an IC50 [5] of 3.3 µg/mL (≈ 6.05 µM), an IC50 [6] of 3 µg/mL (≈ 5.5 µM) and an IC50 [7] of 8.7 µg/mL (≈ 15.9 µM). The IC50 [8] was 2.1 µg/mL (≈ 3.85 µM).
